Activity calls are given as the source filed them. The rule behind the calls is not given here.
Assays:
[1] = target: Amyloid-beta precursor protein (Homo sapiens) (UniProt P05067); assay: Inhibition of amyloid beta (1 to 42) (unknown origin) fibril formation after 42 hrs by ThT fluorescence assay
Outline: (§1)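 Aβ1-42 (1 mM in 1% ammonia, diluted in buffer) added to a final 10 μM into 40 μM ThT in 10 mM Tris-HCl, 100 mM NaCl pH 7.4, with compound at 100, 50, 10 or 1 μM (0.5% DMSO), at room temperature. Ex/em 440/485 nm read for 42 h, in duplicate or triplicate, 2–4 runs. t1/2 and plateau F expressed relative to Aβ alone.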

[2] = target: Amyloid-beta precursor protein (Homo sapiens) (UniProt P05067); assay: Inhibition of amyloid beta (1 to 42) (unknown origin) aggregation after 42 hrs by uranyl acetate staining-based transmission electron microscopy
Outline: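 Samples prepared as for ThT: Aβ1-42 at 10 μM in 10 mM Tris-HCl, 100 mM NaCl pH 7.4, with or without compound at 10 or 100 μM. After 42 h, adsorbed 2 min onto carbon grids and negatively stained 45 s with 2% uranyl acetate. Imaged by TEM at 80 kV.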

[3] = target: Amyloid-beta precursor protein (Homo sapiens) (UniProt P05067); assay: Inhibition of amyloid beta (1 to 42) (unknown origin) fibril formation assessed as decrease in fluorescence plateau at compound/protein ratio of 1/1 after 42 hrs by ThT fluorescence assay relative to control; outline: as §1
[4] = target: Amyloid-beta precursor protein (Homo sapiens) (UniProt P05067); assay: Inhibition of amyloid beta (1 to 42) (unknown origin) fibril formation assessed as decrease in fluorescence plateau at compound/protein ratio of 10/1 after 42 hrs by ThT fluorescence assay relative to control; details: concentration not given here; outline: as §1
[5] = target: Amyloid-beta precursor protein (Homo sapiens) (UniProt P05067); assay: Inhibition of amyloid beta (1 to 42) (unknown origin) fibril formation assessed as extension of aggregation half life at compound/protein ratio of 10/1 after 42 hrs by ThT fluorescence assay relative to control; parameters: Activity: scale not given: the % may be the effect or the level left; outline: as §1
[6] = target: Amyloid-beta precursor protein (Homo sapiens) (UniProt P05067); assay: Inhibition of amyloid beta (1 to 42) (unknown origin) fibril formation assessed as extension of aggregation half life at compound/protein ratio of 1/1 after 42 hrs by ThT fluorescence assay relative to control; parameters: Activity: scale not given: the % may be the effect or the level left; outline: as §1

Chain of Amyloid-beta precursor protein (Homo sapiens) (P05067 whole entry): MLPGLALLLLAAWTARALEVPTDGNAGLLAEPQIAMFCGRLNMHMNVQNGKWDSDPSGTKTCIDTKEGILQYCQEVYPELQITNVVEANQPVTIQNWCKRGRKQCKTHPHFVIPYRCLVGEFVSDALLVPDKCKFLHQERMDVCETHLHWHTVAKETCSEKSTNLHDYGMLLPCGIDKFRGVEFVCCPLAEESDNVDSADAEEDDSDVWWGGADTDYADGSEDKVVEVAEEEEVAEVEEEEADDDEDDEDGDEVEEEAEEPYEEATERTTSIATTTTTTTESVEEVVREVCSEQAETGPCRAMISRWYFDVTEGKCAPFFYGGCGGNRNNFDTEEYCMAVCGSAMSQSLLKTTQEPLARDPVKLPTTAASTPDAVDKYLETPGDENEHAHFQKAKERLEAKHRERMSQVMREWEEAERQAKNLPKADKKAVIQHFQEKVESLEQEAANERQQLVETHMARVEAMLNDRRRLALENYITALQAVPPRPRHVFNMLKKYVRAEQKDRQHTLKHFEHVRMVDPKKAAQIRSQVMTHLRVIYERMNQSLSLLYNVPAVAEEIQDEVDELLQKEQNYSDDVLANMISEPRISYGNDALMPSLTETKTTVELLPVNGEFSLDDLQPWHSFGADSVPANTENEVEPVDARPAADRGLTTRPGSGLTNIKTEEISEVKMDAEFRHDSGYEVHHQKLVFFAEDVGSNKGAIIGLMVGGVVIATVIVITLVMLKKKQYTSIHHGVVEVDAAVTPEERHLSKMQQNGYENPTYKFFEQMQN

| inhibition [1] | inhibition [2] | inhibition [3] | inhibition [4] [%] | Activity [5] [%] | Activity [6] [%] | SMILES |
| --- | --- | --- | --- | --- | --- | --- |
| inactive | inactive |  |  |  |  | COc1ccc(NC(C)=O)cc1C(=O)NNC(=O)[C@H](CCCCNC(=O)OCc1ccccc1)NC(=O)CCOC[C@H]1OC(OCCCNC(=O)[C@@H](NC(=O)[C@H](C)N)C(C)C)[C@H](OCc2ccccc2)[C@@H](OCc2ccccc2)[C@@H]1OCc1ccccc1 (mixture of isomers) |
|  |  | inactive | 31 | 325 | 155 | COc1ccc(NC(C)=O)cc1C(=O)NNC(=O)[C@@H](NC(=O)CCOC[C@H]1OC(OCCCNC(=O)[C@@H](NC(=O)[C@H](C)N)C(C)C)[C@H](O)[C@@H](O)[C@@H]1O)C(C)C (mixture of isomers) |
| inactive | inactive |  |  |  |  | COc1ccc(NC(C)=O)cc1C(=O)NNC(=O)[C@@H](NC(=O)CCOC[C@H]1OC(OCCCNC(=O)[C@@H](NC(=O)[C@H](C)N)C(C)C)[C@H](OCc2ccccc2)[C@@H](OCc2ccccc2)[C@@H]1OCc1ccccc1)C(C)C (mixture of isomers) |
| inactive | inactive |  |  |  |  | COc1ccc(NC(C)=O)cc1C(=O)NNC(=O)[C@H](CCCCNC(=O)OCc1ccccc1)NC(=O)CCOC[C@H]1OC(OCCCNC(=O)[C@@H](NC(=O)[C@H](C)NC(=O)OC(C)(C)C)C(C)C)[C@H](OCc2ccccc2)[C@@H](OCc2ccccc2)[C@@H]1OCc1ccccc1 (mixture of isomers) |
